T cell HTS: modulates CD8 T cell binding to vesicles; 2C CD8+ T cell-vesicle binding, flow cytometry; active compounds read low; response (vesicle binding), % at 7 µM; 0.068% of 330,000 active; AID 2052;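 active means response, share of CD8 T cells binding vesicles, and their 90th percentile fluorescence all below set limits, cut at about 80% in these data, passing the limit was not always enough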;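 further: values below 100% mean blocked vesicle binding to the CD8+ T cells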
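Assay system – 2C mouse CD8+ T cells · Also added – QL9-loaded Drosophila micro-vesicles · Timing – Cell–vesicle co-incubation 1.5 h at 37 °C, staining 20 min on ice · Signal – flow cytometry of vesicle-bound cells · Measure – percent CD8+ FL2 mean versus row control · Controls – Peptide-free naked vesicles (low) and QL9 vesicles with 0.7% DMSO vehicle (high)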
CASP6 VEID inh: blocks human caspase-6 cleavage activity; P55212; purified caspase-6, Z-VEID-R110 cleavage fluorescence; inhibition, % at 12.5 µM; 0.53% of 350,000 active; AID 686996;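 active means mean inhibition across replicates at least about 35%, with every replicate also reaching that limit, limit read from the data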;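 further: 0% = median of neutral control wells and 100% = no fluorescence left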
Target sequence (P55212 24-179 limits assumed): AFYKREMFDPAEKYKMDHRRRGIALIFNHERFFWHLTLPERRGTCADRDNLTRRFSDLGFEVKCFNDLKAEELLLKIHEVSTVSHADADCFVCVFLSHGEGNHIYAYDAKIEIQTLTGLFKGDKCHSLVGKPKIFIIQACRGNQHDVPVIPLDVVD
Target sequence (P55212 194-293 limits assumed): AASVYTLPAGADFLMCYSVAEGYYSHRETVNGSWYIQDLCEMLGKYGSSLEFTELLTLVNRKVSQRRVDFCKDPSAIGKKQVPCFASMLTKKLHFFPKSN
Vif inh: inhibitors of HIV Vif | HEK293T cells, Vif self-association by quenched fluorescence, imaging, 24 h | inhibition, % at 7.49 µM | 0.35% of 340,000 active; in the data active means inhibition above about 50%, passing the limit was not always enough
Myeloid diff 2: promotes myeloid progenitor differentiation; ER-HoxA9 myeloid progenitors, lysozyme-GFP differentiation, flow cytometry; AID 624256; 1% of 360,000 active; calls only at 10 µM;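 active means normalized GFP-positive differentiation at or above the plate's own cutoff, the solvent-only control mean plus 3 SD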;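 further: cells exposed to compound for four days before flow analysis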
Myeloid diff: myeloid differentiation induction; AID 651706; shares compounds with Myeloid diff 2; calls only; ER-HoxA9 myeloid progenitors, GFP/Mac1 double-positive flow; 2% of 2,300 active;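 active means share of green or green-and-red cells above 9 and 9% in run 1 or 4 and 3% in run 2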
GFP autofluor: compound fluorescence in myeloid differentiation counter-screen. AID 651707. ER-HoxA9 myeloid progenitors, no estrogen, GFP autofluorescence flow cytometry; vehicle wells 0%, positive control 100%. 7.4% of 2,300 active. fluorescence response, % (test concentration not listed). shares compounds with Myeloid diff 2;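 active means over 5% cells positive for green fluorescent reporter, or over 2% positive for both it and APC stain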;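 further: range taken on the double positive population between DMSO and positive control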
The depositor's hits bear a star; i = inactive; nt = no result shown; + = active, no number. Compounds with a hit are over-represented: about 1.4% of the library has one in this group of screens.

SMILES	T cell HTS	CASP6 VEID inh	Vif inh	Myeloid diff 2	Myeloid diff	GFP autofluor
COc1cccc(NC(=O)C2CC(=O)N(C)C(=Nc3cccc(F)c3)S2)c1 (centres undefined)	384	5	-4	i	i	0
CCC(=O)N(C)C[C@H]1Oc2ncc(C3=CCCC3)cc2C(=O)N([C@@H](C)CO)C[C@H]1C	nt	0	nt	nt	nt	nt
CC1CCCCN1C(=O)c1ccc(C(=O)N2CCCCC2C)cc1 (centres undefined)	200	nt	2	i	i	0
CCOC(=O)c1sc2nc(CC(=O)OC)nc(NCC(=O)OC)c2c1C	454	1	-9	i	nt	nt
O=C(NCc1ccccc1)C1C(c2ccc3c(c2)OCO3)=Nc2ccccc2N1C(=O)c1ccco1 (centres undefined)	nt	-2	nt	i	i	0
COC(=O)c1c(C(=O)OC)c(-c2cccc(C)c2)n2c1CS(=O)(=O)C2	163	nt	-6	i	nt	nt
O=C(C1CCCC1)N1CC2(C1)[C@H](c1ccccc1)[C@H](CO)N2CC1CC1	nt	-2	nt	nt	nt	nt
CCCC#Cc1ccc2c(c1)O[C@H](CN(C)C(=O)c1ccccc1)[C@@H](C)CN([C@@H](C)CO)S2(=O)=O	nt	2	nt	nt	nt	nt
COC(=O)c1cccc(C#CC(NP(=O)(c2ccccc2)c2ccccc2)c2ccccc2)c1 (centres undefined)	410	1	4	i	i	0
COc1ccc(CN2CC3(C2)CN(C(=O)CN(C)C)[C@H](CO)c2[nH]c4cc(OC)ccc4c23)cc1	nt	2	nt	nt	nt	nt
Cc1ccc(/C=C/c2nnc(-c3cccs3)o2)cc1	336	nt	18	i	i	0
COC(=O)c1c(NC(=O)CN2C(=O)NC3(CCC(C)CC3)C2=O)sc2c1CCC2 (centres undefined)	495	-4	24	i	nt	nt
COc1ccc(N2CCN(C(=O)C(=O)c3c(C)n(C)c4ccccc34)CC2)cc1	113	0	2	i	nt	nt
CC(=O)N1CCN(c2nc3ccc(Br)cc3s2)CC1	154	-2	11	i	nt	nt
COc1ccc(NC(=O)N[C@H]2CC[C@@H](CCn3cc(-c4ccccn4)nn3)O[C@H]2CO)cc1	nt	7	nt	nt	nt	nt
CC/C(C)=N/Nc1ccc(S(=O)(=O)N2CCCC2)cc1[N+](=O)[O-]	162	1	3	+	i	0
COc1ccc(/C=C2\SC(=S)N(NS(=O)(=O)c3ccc(C)cc3)C2=O)c(OC)c1	319	2	-11	i	i	0
O=C(Nc1ccc(F)cc1)c1cccc(N2C(=O)C3C4C=CC(C4)C3C2=O)c1 (centres undefined)	i	1	-8	+	i	0
CC(C(=O)NNS(=O)(=O)c1cccc(C(F)(F)F)c1)n1nnc(N2CCOCC2)n1 (centres undefined)	i	4	1	+	i	0
O=C(CCc1nc2ccccc2c(=O)[nH]1)N1CCCc2ccccc21	249	2	-9	+	i	2
COc1ccc(NC(=O)Nc2ccc3c(c2)[C@@H]2C[C@H](CC(=O)N4CCN(C)CC4)O[C@@H](CO)[C@@H]2O3)cc1	nt	1	nt	nt	nt	nt
CC(=O)Nc1ccc(CC(=O)O)cc1	266	-2	10	i	nt	nt
Cc1cc(C)c(S(=O)(=O)Nc2nnc(C)s2)c(C)c1	295	nt	15	i	i	0
Cc1nc(SC(C)C(=O)NCC2CCCO2)c2cc(-c3ccccc3)sc2n1 (centres undefined)	434	1	-24	+	i	39*
CCOC(=O)/C(=N\Nc1ccc(C(C)=O)cc1)c1csc(Nc2ccccc2)n1	207	nt	8	+	i	1
SMILES	T cell HTS	CASP6 VEID inh	Vif inh	Myeloid diff 2	Myeloid diff	GFP autofluor
CC(=O)Oc1c(-c2ccc(Br)o2)oc2ccccc2c1=O	147	0	-4	i	i	1
O=C1CCCN1CCCNS(=O)(=O)c1ccc(Cl)c(C(=O)N2CCOCC2)c1	239	nt	1	i	i	0
CN(C)CC#Cc1cccc(-c2nc(C(=O)N[C@@H]3CCN(Cc4ccccc4)C3)cc3c2[C@H](CCO)N(S(=O)C(C)(C)C)C3)c1 (some centres undefined)	nt	-38	nt	nt	nt	nt
C[C@H](CO)N1C[C@H](C)[C@@H](CN(C)Cc2cncnc2)Oc2ncc(-c3ccc(F)cc3)cc2C1=O	nt	-1	nt	nt	nt	nt
COc1cccc(Oc2c(C)oc3c(CN4CCCC4)c(O)ccc3c2=O)c1	290	2	-30	i	i	0
Cc1nc2ccc(NS(=O)(=O)c3ccc(F)cc3F)cc2s1	35	3	-5	i	nt	nt
O=C(Nc1ccc2c(c1)[C@@H]1C[C@@H](CC(=O)N3CCc4ccccc4C3)O[C@H](CO)[C@@H]1O2)NC1CCCC1	nt	2	nt	nt	nt	nt
CC(C)n1cc(CN2CCC(C(=O)Nc3cccc(-c4cccc(Cl)c4)c3)CC2)cn1	251	-5	-3	+	i	0
COc1ccc(S(=O)(=O)N[C@@H]2C=C[C@@H](CC(=O)N3CCN(c4ccccc4)CC3)O[C@H]2CO)cc1	nt	-2	nt	nt	nt	nt
Cc1ccc(S(=O)(=O)NCCC(=O)N2CCN(Cc3ccccc3)CC2)cc1	833	nt	-4	+	i	0
CNc1ccc(C(O)(C(F)(F)F)C(F)(F)F)cc1C(O)(C(F)(F)F)C(F)(F)F	225	nt	0	+	i	1
CCCCN(C(=O)c1cc(-c2ccncc2)nc2ccccc12)c1c(N)n(CC(C)C)c(=O)[nH]c1=O	113	-4	-6	i	nt	nt
COc1ccc(OC)c(NC(=O)c2nnn(CCc3ccccc3)c2N)c1	115	-1	16	i	nt	nt
O=C(CN(Cc1ccccc1)S(=O)(=O)c1ccc(F)cc1)NCCC1=CCCCC1	515	nt	5	i	nt	nt
CCN1C(=O)[C@@H]2[C@@H](c3ccc(-c4cccc(Cl)c4)c(OC)c3)N3CCCC[C@@]3(C(=O)OC)[C@@H]2C1=O	629	-14	1	+	i	0

Assay outcomes: PubChem, several laboratories
